Compound activity from PubChem BioAssay.
Hck-Nef inh = inhibitors of Nef-activated human Hck kinase, primary screen, biochemical, Z-Lyte FRET, 384-well, Hck-YEEI | Recombinant Hck-YEEI plus Nef, Z-Lyte FRET kinase assay | inhibition, % at 20 µM | 220,000 compounds, 0.68% hits;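 active means Hck-Nef kinase inhibition above about 50%, limit read from the data; inactive means inhibition below that limit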
Target sequence (P08631 whole entry, looked up): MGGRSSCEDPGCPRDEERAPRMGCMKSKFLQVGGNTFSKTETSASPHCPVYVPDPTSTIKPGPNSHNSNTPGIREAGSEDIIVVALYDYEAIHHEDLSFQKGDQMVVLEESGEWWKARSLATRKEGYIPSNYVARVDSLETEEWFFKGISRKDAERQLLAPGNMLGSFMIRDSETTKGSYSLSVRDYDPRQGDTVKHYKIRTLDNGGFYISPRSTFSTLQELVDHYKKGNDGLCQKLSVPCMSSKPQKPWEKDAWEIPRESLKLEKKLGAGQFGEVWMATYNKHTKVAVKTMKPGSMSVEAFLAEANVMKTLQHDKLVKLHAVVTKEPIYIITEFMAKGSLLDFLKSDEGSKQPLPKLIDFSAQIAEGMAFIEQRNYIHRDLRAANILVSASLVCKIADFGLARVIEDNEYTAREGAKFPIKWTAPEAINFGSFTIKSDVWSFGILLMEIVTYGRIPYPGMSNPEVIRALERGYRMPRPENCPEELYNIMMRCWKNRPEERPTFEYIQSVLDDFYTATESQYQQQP
Runt-SMMHC FRET = inhibitors of RUNX1 Runt–CBFb-SMMHC binding, primary screen, biochemical, FRET, Cerulean-Runt, Venus-CBFb-SMMHC, uHTS. Cerulean-Runt/Venus-CBFb-SMMHC FRET ratio 530/480, 1 h. inhibition, % at 20 µM. 220,000 compounds, 0.74% hits. AID 1434, 2008;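 active means mean inhibition across duplicate retests at 20 µM reaching about 50%, limit read from the data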;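 further: inhibitors lower the FRET ratio by blocking Runt binding to CBFb-SMMHC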
Runt-CBFb FRET = inhibitors of RUNX1 Runt–CBFb binding, primary screen, biochemical, FRET, Cerulean-Runt, Venus-CBFb, uHTS | Cerulean-Runt/Venus-CBFb FRET ratio 530/480, 1 h | inhibition, % at 20 µM | 220,000 compounds, 0.46% hits | AID 1496, 2009;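 active means inhibition over about 50% at 20 µM in the single-dose screen, limit read from the data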
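Schedule: protein complex preformed 1 h, compound exposure 1 h, room temperature, dark; test system: Cerulean-labeled Runt domain protein; amount: 100 nM per protein; buffer or medium: Tris 50 mM pH 7.5, KCl, K2SO4, 0.01% BSA; read-out: loss of energy transfer signal; detection: FRET fluorescence; controls: 5 µM unlabeled CBFb as full-inhibition high control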
RanGTP-Impb inh = inhibitors of RanGTP-importin-beta interaction, primary screen, biochemical, FRET, CFP-Ran, YFP-importin-beta, homogeneous | Ran GTPase (GTP-bound) - importin-beta complex | cell-free CFP-Ran/YFP-importin-beta FRET ratio | inhibition, % (concentration not given with the values) | 300,000 compounds, 1.1% hits | AID 2216, 2009;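 active means more than half of the replicate wells show a fall in the fluorescence ratio signal beyond about 16%, limit read from the data, passing the limit was not always enough; inconclusive means exactly half of the replicate wells pass the set limit; inactive means fewer than half of replicates pass the limit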
M18AAP inhibitor = PfM18AAP inhibitors, malaria aminopeptidase, primary screen, biochemical, QFRET, recombinant enzyme. inhibition, % at 7.35 µM. M18 aspartyl aminopeptidase (Plasmodium falciparum 3D7). H-Glu-NHMec fluorogenic cleavage. 290,000 compounds, 1.2% hits;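 active means inhibition above the campaign mean inhibition over all tested compounds plus 3 SD, cut at about 28% in these data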
RBBP9 inh = human RBBP9 inhibitors, primary screen, biochemical, fluorescence polarization, FP-Rh probe, HTS; AID 1515, 2009; recombinant RBBP9; inhibition, % at 7.94 µM; 220,000 compounds, 0.2% hits;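 active means inhibition above the campaign mean of all tested compounds plus 3 SD, cut at about 14% in these data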
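Assay system: recombinant human RBBP9; Reagent: Serine-hydrolase probe FP-Rh, 375 nM pre-mixing; Doses: 7.94 µM single dose, 0.794% DMSO; Incubation: 30 min then 45 min, 25 °C; Detection: fluorescence polarization (mP), excitation 525 nm, emission 598 nm; Evaluation: percent inhibition from mP, scaled between DMSO and no-protein wells.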
A number is an active result; – = inactive; ? = inconclusive; · = no result shown. A selection: hits, their analogues and other compounds. The true share with any hit is near 2.9%.

SMILES	Hck-Nef inh	Runt-SMMHC FRET	Runt-CBFb FRET	RanGTP-Impb inh	M18AAP inhibitor	RBBP9 inh
COc1ccc2cc(C(=O)NCc3ccco3)c(=O)oc2c1	–	76.8	–	?	–	–
CCn1c(=O)n(CC)c2cc(N3CCCC3)c(NC(=O)c3ccc(C)cc3)cc21	·	·	·	–	28	·
COc1ccc(Cn2c(C)nc3ccc([N+](=O)[O-])cc3c2=O)cc1	·	·	·	?	–	·
CC(=O)NC(CC(=O)OCC(=O)N1CCN(S(=O)(=O)c2ccc(Cl)cc2)CC1)c1ccccc1 (stereo unspecified)	·	·	·	–	·	·
Cc1nn(-c2ccc(N3CCCCC3)nn2)c(C)c1CCC(=O)Nc1ccc(F)c(F)c1	·	·	·	–	–	·
COc1ccc(Cn2nnc3c(=O)[nH]c(C4CCN(S(=O)(=O)c5ccc(C)cc5)CC4)nc32)cc1	·	·	·	–	–	·
Cc1ccc(CNc2nc(C)nc3sc4c(c23)CCC4)cc1	–	–	–	25.5	–	–
COc1ccccc1C(=O)N/C(=C\c1ccccc1)C(=O)NCc1ccco1	·	·	·	?	–	·
CCc1nnc(NS(=O)(=O)c2ccc(N/C=C/C(=O)c3ccc(OC)cc3)cc2)s1	–	50	–	–	–	–
Cc1ccc(NS(=O)(=O)c2cc([N+](=O)[O-])ccc2NNC(=S)Nc2cccc(Cl)c2)c(C)c1	–	–	–	–	32	–
COc1cc2sc3ccc(-c4ccc(N(C)C)nc4)cc3c(=O)c2cc1OC	·	·	·	–	·	·
CC(=O)c1sc2nc(-c3ccc(C)cc3)c3c(c2c1N)CCCC3	–	–	–	66.4	–	–
O=C(c1nc2ccccn2c1CN1CCC(Cc2ccccc2)CC1)N1CCCC1	–	–	–	–	–	–
CCNc1oc(-c2ccccc2F)nc1S(=O)(=O)c1ccccc1	·	·	·	–	–	·
CCOCCCNC(=S)N1CCCN(c2nc3c(C)c(C)ccc3cc2C#N)CC1	–	·	·	51	–	–
COc1cccc(-c2nc(-c3ccc4c(c3)-c3ccccc3S4(=O)=O)c(-c3ccccc3)[nH]2)c1OC	–	·	–	15	–	–
Cc1ccc(-c2n[nH]c(=S)n2/N=C/c2ccc(C)o2)cc1	–	–	–	–	–	–
O=C(COc1cc2oc(=O)c3c(c2cc1Cl)CCC3)NCc1ccncc1	·	·	·	–	–	·
O=S(=O)(Nc1ccccc1C(F)(F)F)c1ccc(-c2ccccn2)s1	·	·	·	–	–	·
O=C(CC1S/C(=N/N=C/c2ccco2)NC1=O)Nc1ccccc1 (stereo unspecified)	–	–	–	138.8	–	–
CC(=O)Nc1ccc(NS(=O)(=O)c2cccc3nonc23)cc1	·	·	·	–	–	·
COc1cc2nc3c4ccccc4n(CC#N)c3nc2cc1OC	–	51	–	–	–	–
COc1ccc(Nc2ccnc3ccccc23)cc1	–	–	–	–	–	–
CCOCCCNC(=S)N1CCCN(c2nc3cc(C)ccc3cc2C#N)CC1	–	76	–	–	–	–
CCC(C)NC(=O)Nc1ccc(Br)cc1Cl (stereo unspecified)	–	–	–	?	–	–
SMILES	Hck-Nef inh	Runt-SMMHC FRET	Runt-CBFb FRET	RanGTP-Impb inh	M18AAP inhibitor	RBBP9 inh
N#CC1(NC(=O)COC(=O)c2cc(=O)[nH]c3ccccc23)CCCCC1	·	·	·	–	·	·
COc1ccc(N(CC(=O)NC2CC3CCC2C3)S(=O)(=O)c2ccc(C)c([N+](=O)[O-])c2)cc1 (stereo unspecified)	·	·	·	–	–	·
COC(=O)c1ccc(C2C(C#N)=C(C)NC3=C2C(=O)CC(C)(C)C3)cc1 (stereo unspecified)	–	81	–	–	–	–
O=C(CSc1ncn[nH]1)NCCc1ccccc1	–	–	–	–	–	–
COc1ccc(Cn2c(-c3ccc(OC)cc3)nc3c(c(=O)c4ccccc4n3C)c2=O)cc1	–	–	–	–	–	–
CCOn1c(=O)c(-c2cccs2)[n+]([O-])c2ccccc21	–	–	–	20.6	–	–
CN1CCc2c(sc(NC(=O)CS(=O)(=O)c3ccccc3)c2C(N)=O)C1	·	·	·	139	·	·
CCOC(=O)C1CCN(C(=O)Nc2ccc3nc(-c4ccco4)c(-c4ccco4)nc3c2)CC1	–	–	–	74.9	–	–
CCc1cc(=O)oc2c(CNCc3ccccc3F)c(O)c(Cl)cc12	·	·	·	36	–	·
COc1c(OC2OC(C(=O)O)C(O)C(O)C2O)cc(O)c2c(=O)cc(-c3ccccc3)oc12 (stereo unspecified)	–	–	–	–	–	–
Cc1cc(C)cc(NC(=S)NCCN(C2CCCCC2)C2CCCC2)c1	–	–	–	–	–	–
CCN1C(=C(C#N)C#N)C=Cc2cc(C)ccc21	–	76.7	–	52.3	–	–
CCOC(=O)C1=C(C)NC2=C(C(=O)C(C(=O)OCC)C(c3ccco3)C2)C1c1ccccn1 (stereo unspecified)	–	–	–	32	–	–
O=C(NN1C(=O)/C(=C/c2ccc(O)c(O)c2)SC1=S)c1ccccc1	·	·	·	–	65	·
CCn1cc(C2C3=C(CC(C)(C)CC3=O)N(c3ccccc3)C3=C2C(=O)CC(C)(C)C3)c(C)n1	–	82.4	–	?	–	–
COc1ccc2ccccc2c1C1NC(=O)NC(C)=C1[N+](=O)[O-] (stereo unspecified)	·	·	·	–	–	·
Cc1nc2ccn(Cc3ccccc3)c(=O)c2cc1C(=O)N1CCN(c2ccccc2)CC1	·	·	·	92	–	·
CN1CCc2c(sc3c2C(=O)NC(c2ccc4c(c2)OCO4)N3)C1 (stereo unspecified)	·	152	125	41	·	·
CCCn1nc(NC(=O)C2CCCO2)c2cc3cc(C)ccc3nc21 (stereo unspecified)	–	58.7	–	55.7	–	–
CCOC(=O)C1=C(CS(=O)(=O)c2ccccc2)NC(=O)NC1c1cc(OC)c(O)c(OC)c1 (stereo unspecified)	·	·	·	–	–	·
CC1(C)CC(=O)C2=C(C1)Nc1ccccc1NC2	–	87.2	–	–	–	–
CCOc1cc(C2C(C#N)=C(N)Oc3cc(N)ccc32)ccc1O (stereo unspecified)	·	·	·	69.0	–	·
CCOC(=O)CNc1ccc(OC(F)(F)F)cc1	–	–	–	–	–	–
Cc1nc(N)sc1-c1csc(NCc2ccccc2)n1	–	–	–	–	–	–
Cc1onc(-c2ccccc2)c1C(=O)Nc1sc2c(c1C#N)CCC2	–	–	–	46	–	–
Cc1cc(NC(=O)c2cnc3ccccn3c2=O)no1	–	·	·	·	–	–
Cc1nc([N+](=O)[O-])c(Sc2nc3ccc([N+](=O)[O-])cc3[nH]2)n1Cc1ccccc1	–	–	114.7	–	–	–
CN1CCc2c(sc3c2C(=O)NC(c2ccccc2)N3)C1 (stereo unspecified)	–	76	106	–	–	–
CCOC(=O)c1cnc(-n2nc(C)cc2C)nc1Nc1ccc(C)cc1	–	–	–	–	–	–
CC(C)CC(C(=O)NC(C)(C)C)N(Cc1ccccc1Cl)C(=O)c1snc(C(N)=O)c1N (stereo unspecified)	·	·	·	–	–	·
